pEC50, pIC50: −log10 of the molar value.
How the values were obtained:
Plasmodium falciparum = assay: Antiparasitic activity against Plasmodium falciparum 3D7 infected in human erythrocytes after 48 hrs by SYBR green-1 staining based assay; format: functional, organism-based; conditions: 3D7, 48 h
[1] = molecular target: Lysine--tRNA ligase (Plasmodium falciparum (isolate 3D7)) (UniProt Q8IDJ8); assay: Binding affinity to Plasmodium falciparum KRS expressed in Escherichia coli BL21 by thermal shift assay
Procedure, shortened: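 Protein thermal shift assay with PfKRS at 2 μM in the presence of L-lysine. Binding is reported as the shift in melting temperature (ΔTm, °C) of the enzyme when the compound is added.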

Lysine--tRNA ligase [2] = molecular target: T1, Lysine--tRNA ligase (Homo sapiens, UniProt Q15046); assay: Inhibition of human KRS expressed in Escherichia coli BL21 using tRNA(Lys) as substrate after 1 hr in presence of L-lysine by AMP-GLO assay
Target sequence in this assay (Q15046 whole entry): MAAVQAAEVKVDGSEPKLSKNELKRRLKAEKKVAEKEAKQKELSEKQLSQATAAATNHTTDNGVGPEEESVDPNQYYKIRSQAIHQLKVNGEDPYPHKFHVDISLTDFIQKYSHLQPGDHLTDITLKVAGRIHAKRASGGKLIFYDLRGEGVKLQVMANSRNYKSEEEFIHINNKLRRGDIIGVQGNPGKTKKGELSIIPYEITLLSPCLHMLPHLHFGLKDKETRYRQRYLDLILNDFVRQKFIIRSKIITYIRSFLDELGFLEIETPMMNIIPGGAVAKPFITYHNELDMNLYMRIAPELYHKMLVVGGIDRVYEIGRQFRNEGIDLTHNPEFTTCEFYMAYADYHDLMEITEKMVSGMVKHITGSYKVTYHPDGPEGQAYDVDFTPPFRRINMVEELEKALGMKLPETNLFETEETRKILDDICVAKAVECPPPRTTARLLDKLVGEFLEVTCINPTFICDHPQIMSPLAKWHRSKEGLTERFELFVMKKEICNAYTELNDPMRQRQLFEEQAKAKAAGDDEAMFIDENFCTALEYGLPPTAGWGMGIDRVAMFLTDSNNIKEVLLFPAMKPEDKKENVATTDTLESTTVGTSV

Lysine--tRNA ligase [3] = molecular target: T1, Lysine--tRNA ligase; assay: Binding affinity to human KRS expressed in Escherichia coli BL21 by thermal shift assay
Procedure, shortened: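 Protein thermal shift assay with Hs-KRS at 4 μM in the presence of L-lysine; binding read out as the shift in melting temperature (ΔTm, °C) produced by each ligand.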
Target sequence in this assay (Q15046 2-597 limits assumed): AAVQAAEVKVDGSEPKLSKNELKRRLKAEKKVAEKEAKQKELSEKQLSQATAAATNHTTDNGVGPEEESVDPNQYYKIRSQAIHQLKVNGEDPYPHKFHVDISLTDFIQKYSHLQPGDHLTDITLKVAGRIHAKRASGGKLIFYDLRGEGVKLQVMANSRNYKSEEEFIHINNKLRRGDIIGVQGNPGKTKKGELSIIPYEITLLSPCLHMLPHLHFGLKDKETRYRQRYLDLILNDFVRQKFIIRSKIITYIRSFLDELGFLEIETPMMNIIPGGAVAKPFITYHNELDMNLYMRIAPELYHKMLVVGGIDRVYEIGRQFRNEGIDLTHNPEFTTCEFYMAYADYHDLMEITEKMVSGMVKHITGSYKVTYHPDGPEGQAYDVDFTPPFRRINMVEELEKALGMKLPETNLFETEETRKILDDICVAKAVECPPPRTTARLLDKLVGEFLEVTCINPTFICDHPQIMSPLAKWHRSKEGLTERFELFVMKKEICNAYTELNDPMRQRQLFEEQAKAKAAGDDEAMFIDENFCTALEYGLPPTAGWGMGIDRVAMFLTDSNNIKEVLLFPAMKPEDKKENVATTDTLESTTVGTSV

Lysine--tRNA ligase [4] = molecular target: Lysine--tRNA ligase (Plasmodium falciparum (isolate 3D7), UniProt Q8IDJ8); assay: Inhibition of Plasmodium falciparum KRS expressed in Escherichia coli BL21 using tRNA(Lys) as substrate after 45 mins in presence of L-lysine by AMP-GLO assay
[5] = Selectivity ratio of IC50 for human KRS to IC50 for Plasmodium falciparum KRS

Lysine--tRNA ligase (Plasmodium falciparum (isolate 3D7)), sequence (Q8IDJ8 1-583): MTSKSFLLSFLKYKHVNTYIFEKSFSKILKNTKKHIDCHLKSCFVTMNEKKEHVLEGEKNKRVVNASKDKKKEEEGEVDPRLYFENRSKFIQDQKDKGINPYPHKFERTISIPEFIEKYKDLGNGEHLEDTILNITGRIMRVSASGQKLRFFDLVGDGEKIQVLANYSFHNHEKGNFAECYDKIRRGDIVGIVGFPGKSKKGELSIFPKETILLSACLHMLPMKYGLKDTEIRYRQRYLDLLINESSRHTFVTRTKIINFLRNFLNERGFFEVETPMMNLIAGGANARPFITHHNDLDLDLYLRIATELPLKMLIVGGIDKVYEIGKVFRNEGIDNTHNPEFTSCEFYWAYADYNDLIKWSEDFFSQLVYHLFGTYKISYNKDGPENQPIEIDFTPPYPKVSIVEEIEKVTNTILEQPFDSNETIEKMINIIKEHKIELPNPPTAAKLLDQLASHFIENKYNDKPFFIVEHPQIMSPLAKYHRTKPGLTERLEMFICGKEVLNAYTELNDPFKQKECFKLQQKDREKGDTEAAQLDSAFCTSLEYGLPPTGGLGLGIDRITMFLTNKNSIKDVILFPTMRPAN
Lysine--tRNA ligase (Plasmodium falciparum (isolate 3D7), UniProt Q8IDJ8), sequence (Q8IDJ8 whole entry): as the sequence (Q8IDJ8 1-583) above

C[C@@H]1CCC[C@@H](C[C@@H]2Cc3cc(O)cc(O)c3C(=O)O2)O1
pEC50 (Plasmodium falciparum): < 5.70
ΔTm [1]: 7.9 °C
pIC50 (Lysine--tRNA ligase [2]): < 4.00
ΔTm (Lysine--tRNA ligase [3]): -0.9 °C
pIC50 (Lysine--tRNA ligase [4]): 4.30

C[C@@H]1CCC[C@H](C[C@@H]2Cc3cc(O)cc(O)c3C(=O)O2)O1
pEC50 (Plasmodium falciparum): < 5.70
ΔTm [1]: 11.8 °C
pIC50 (Lysine--tRNA ligase [2]): < 4.00
ΔTm (Lysine--tRNA ligase [3]): 0.3 °C
pIC50 (Lysine--tRNA ligase [4]): 4.67

C[C@H]1CCC[C@@H](C[C@H]2Cc3cc(O)cc(O)c3C(=O)O2)O1
pEC50 (Plasmodium falciparum): 5.96
ΔTm [1]: 15.6 °C
pIC50 (Lysine--tRNA ligase [2]): < 4.00
ΔTm (Lysine--tRNA ligase [3]): 0.1 °C
pIC50 (Lysine--tRNA ligase [4]): 5.24

C[C@H]1CCC[C@H](C[C@H]2Cc3cc(O)cc(O)c3C(=O)O2)O1 [CLADOSPORIN]
pEC50 (Plasmodium falciparum): 7.40
Ratio IC50 [5]: 840
ΔTm [1]: 17.3 °C
pIC50 (Lysine--tRNA ligase [2]): 3.98
ΔTm (Lysine--tRNA ligase [3]): 1.3 °C
pIC50 (Lysine--tRNA ligase [4]): 6.92

C[C@H]1CCC[C@H](C[C@@H]2Cc3cc(O)cc(O)c3C(=O)O2)O1
pEC50 (Plasmodium falciparum): 5.80
ΔTm [1]: 14.3 °C
pIC50 (Lysine--tRNA ligase [2]): < 4.00
ΔTm (Lysine--tRNA ligase [3]): 0.5 °C
pIC50 (Lysine--tRNA ligase [4]): 5.33

C[C@H]1CCC[C@@H](C[C@@H]2Cc3cc(O)cc(O)c3C(=O)O2)O1
pEC50 (Plasmodium falciparum): < 5.70
ΔTm [1]: 11.4 °C
pIC50 (Lysine--tRNA ligase [2]): < 4.00
ΔTm (Lysine--tRNA ligase [3]): 1.1 °C
pIC50 (Lysine--tRNA ligase [4]): 4.54

C[C@@H]1CCC[C@H](C[C@H]2Cc3cc(O)cc(O)c3C(=O)O2)O1
pEC50 (Plasmodium falciparum): 6.57
ΔTm [1]: 16.2 °C
pIC50 (Lysine--tRNA ligase [2]): < 4.00
ΔTm (Lysine--tRNA ligase [3]): 1 °C
pIC50 (Lysine--tRNA ligase [4]): 6.54

C[C@@H]1CCC[C@@H](C[C@H]2Cc3cc(O)cc(O)c3C(=O)O2)O1
pEC50 (Plasmodium falciparum): 5.94
ΔTm [1]: 13.5 °C
pIC50 (Lysine--tRNA ligase [2]): < 4.00
ΔTm (Lysine--tRNA ligase [3]): 1.1 °C
pIC50 (Lysine--tRNA ligase [4]): 5.14
